The source made the active and inactive calls. The rule behind the calls is not given here.
What was measured:
Hepatitis C virus [1] = test: Antiviral activity against Hepatitis C virus subtype 1b expressing NS3 R109K mutant infected in HuH7 cells after 48 hrs by luciferase reporter assay; type: functional, organism-based, Hepacivirus hominis; conditions: genotype 1b, Huh-7, 48 h
Outline: (§1)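 Genotype 1b con1 subgenomic bicistronic replicon (clone ET) with luciferase reporter and adaptive mutations E1202G, T1280I, K1846T, carrying site-directed NS3 single or double mutations. 10 μg wild-type or mutant replicon RNA electroporated into Huh7-lunet cells, seeded 4,000 cells/well over a nine-point inhibitor dilution series, 48 h at 37°C, 5% CO2, then luminescence read. EC50 taken as median of individual experiments; fold change relative to parental replicon EC50.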

Hepatitis C virus [2] = test: Antiviral activity against Hepatitis C virus subtype 1b expressing NS3 F43S and D168E mutant infected in HuH7 cells after 48 hrs by luciferase reporter assay; type: functional, organism-based, Hepacivirus hominis; conditions: genotype 1b, Huh-7, 48 h; outline: as §1
Hepatitis C virus [3] = test: Antiviral activity against Hepatitis C virus subtype 1b expressing NS3 D168Y mutant infected in HuH7 cells after 48 hrs by luciferase reporter assay; type: functional, organism-based, Hepacivirus hominis; conditions: genotype 1b, Huh-7, 48 h; outline: as §1
Hepatitis C virus [4] = test: Antiviral activity against Hepatitis C virus subtype 1b expressing NS3 V36M mutant infected in HuH7 cells after 48 hrs by luciferase reporter assay; type: functional, organism-based, Hepacivirus hominis; conditions: genotype 1b, Huh-7, 48 h; outline: as §1
Hepatitis C virus [5] = test: Antiviral activity against Hepatitis C virus subtype 1b expressing NS3 D168A mutant infected in HuH7 cells after 48 hrs by luciferase reporter assay; type: functional, organism-based, Hepacivirus hominis; conditions: genotype 1b, Huh-7, 48 h; outline: as §1
Hepatitis C virus [6] = test: Antiviral activity against Hepatitis C virus subtype 1b expressing NS3 Q80R mutant infected in HuH7 cells after 48 hrs by luciferase reporter assay; type: functional, organism-based, Hepacivirus hominis; conditions: genotype 1b, Huh-7, 48 h; outline: as §1
Hepatitis C virus [7] = test: Antiviral activity against Hepatitis C virus subtype 1b expressing NS3 R155M mutant infected in HuH7 cells after 48 hrs by luciferase reporter assay; type: functional, organism-based, Hepacivirus hominis; conditions: genotype 1b, Huh-7, 48 h; outline: as §1
Hepatitis C virus [8] = test: Antiviral activity against Hepatitis C virus subtype 1b expressing WT NS3 infected in HuH7 cells after 48 hrs by luciferase reporter assay; type: functional, organism-based, Hepacivirus hominis; conditions: genotype 1b, Huh-7, 48 h
Outline: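 Huh7-lunet cells were electroporated with 10 μg wild-type genotype 1b subgenomic replicon RNA (clone ET; luciferase reporter; E1202G, T1280I, K1846T). They were seeded at 4,000 cells/well over a nine-point compound dilution series. After 48 h at 37°C, 5% CO2, luciferase reagent was added 1:1, followed by 10–20 min in the dark and a luminescence read. EC50 is the median of individual-experiment EC50s.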

Hepatitis C virus [9] = test: Antiviral activity against Hepatitis C virus subtype 1b expressing NS3 Q80R and D168E mutant infected in HuH7 cells after 48 hrs by luciferase reporter assay; type: functional, organism-based, Hepacivirus hominis; conditions: genotype 1b, Huh-7, 48 h; outline: as §1
Hepatitis C virus [10] = test: Ratio of EC50 for Hepatitis C virus subtype 1b expressing NS3 Q80R and D168A mutant to EC50 for Hepatitis C virus subtype 1b expressing WT NS3 infected in HuH7 cells after 48 hrs by luciferase reporter assay; type: functional, Hepacivirus hominis, genotype 1b, Huh-7
Outline: (§2)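 Transient replicon assay: site-directed single or multiple NS3 mutations engineered into genotype 1b (con1, clone ET) subgenomic bicistronic replicon with luciferase reporter and adaptive mutations E1202G, T1280I, K1846T. Huh7-lunet cells electroporated with 10 μg wild-type or mutant replicon RNA, seeded 4,000 cells/well with nine-point inhibitor dilution; 48 h, 37°C, 5% CO2; luminescence read-out. EC50 as median of individual experiments; fold change versus parental replicon EC50.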

Hepatitis C virus [11] = test: Antiviral activity against Hepatitis C virus subtype 1b expressing NS3 V170A mutant infected in HuH7 cells after 48 hrs by luciferase reporter assay; type: functional, organism-based, Hepacivirus hominis; conditions: genotype 1b, Huh-7, 48 h; outline: as §1
Hepatitis C virus [12] = test: Ratio of EC50 for Hepatitis C virus subtype 1b expressing NS3 D168A mutant to EC50 for Hepatitis C virus subtype 1b expressing WT NS3 infected in HuH7 cells after 48 hrs by luciferase reporter assay; type: functional, Hepacivirus hominis, genotype 1b, Huh-7; outline: as §1
Hepatitis C virus [13] = test: Antiviral activity against Hepatitis C virus subtype 1b expressing NS3 V36A mutant infected in HuH7 cells after 48 hrs by luciferase reporter assay; type: functional, organism-based, Hepacivirus hominis; conditions: genotype 1b, Huh-7, 48 h; outline: as §1
Hepatitis C virus [14] = test: Antiviral activity against Hepatitis C virus subtype 1b expressing NS3 A156G mutant infected in HuH7 cells after 48 hrs by luciferase reporter assay; type: functional, organism-based, Hepacivirus hominis; conditions: genotype 1b, Huh-7, 48 h; outline: as §1
Hepatitis C virus [15] = test: Antiviral activity against Hepatitis C virus subtype 1b expressing NS3 Q80L mutant infected in HuH7 cells after 48 hrs by luciferase reporter assay; type: functional, organism-based, Hepacivirus hominis; conditions: genotype 1b, Huh-7, 48 h; outline: as §1
Hepatitis C virus [16] = test: Ratio of EC50 for Hepatitis C virus subtype 1b expressing NS3 Q41R mutant to EC50 for Hepatitis C virus subtype 1b expressing WT NS3 infected in HuH7 cells after 48 hrs by luciferase reporter assay; type: functional, Hepacivirus hominis, genotype 1b, Huh-7; outline: as §2
Hepatitis C virus [17] = test: Antiviral activity against Hepatitis C virus subtype 1b expressing NS3 Q41R mutant infected in HuH7 cells after 48 hrs by luciferase reporter assay; type: functional, organism-based, Hepacivirus hominis; conditions: genotype 1b, Huh-7, 48 h; outline: as §1
Hepatitis C virus [18] = test: Antiviral activity against Hepatitis C virus subtype 2a JFH1 infected in HuH7.5 cells assessed as viral RNA replication after initial decline at 500 nM after 3 days by TaqMan RT-PCR; type: functional, organism-based; conditions: Hepacivirus hominis
Hepatitis C virus [19] = test: Antiviral activity against Hepatitis C virus subtype 2a JFH1 infected in HuH7.5 cells assessed as reduction in cellular viral RNA levels normalized to RPL13A RNA levels at 500 nM after 3 days by TaqMan RT-PCR; type: functional, organism-based; conditions: Hepacivirus hominis
Hepatitis C virus [20] = test: Inhibition of Hepatitis C virus subtype 1b NS3/4A protease
Hepatitis C virus [21] = test: Antiviral activity against Hepatitis C virus infected in HuH7 cells assessed as cell viability at 2.5 times EC50 after 2 to 3 weeks by neutral red assay in presence of 1,000 ug/ml G418; type: functional, organism-based; conditions: Hepacivirus hominis; Huh-7
Outline: (§3)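 Huh7-Luc genotype 1b (con1, clone ET) replicon cells, 20,000 per 10-cm dish in DMEM with 1,000 μg/ml G418. Cells got one inhibitor or a two-inhibitor combination, dosed as multiples of each inhibitor's EC50 from a genotype 1b luciferase replicon assay. Held at 37°C, 5% CO2, with medium plus compound refreshed twice weekly. After 2–3 weeks, surviving colonies were stained with neutral red and counted. Three independent experiments.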

[22] = Inhibition of Hepatitis C virus subtype 3a NS3/4A protease
[23] = Inhibition of Hepatitis C virus subtype 2a NS3/4A protease
Hepatitis C virus [24] = test: Antiviral activity against Hepatitis C virus subtype 2a JFH1 infected in HuH7.5 cells assessed as occurrence of the viral-induced CPE at 4000 nM after 3 days by luciferase reporter assay; type: functional, organism-based; conditions: Hepacivirus hominis
Hepatitis C virus [25] = test: Antiviral activity against Hepatitis C virus subtype 2a JFH1 infected in HuH7.5 cells assessed as viral RNA replication after initial decline at 4000 nM after 3 days by TaqMan RT-PCR; type: functional, organism-based; conditions: Hepacivirus hominis
Hepatitis C virus [26] = test: Antiviral activity against Hepatitis C virus subtype 2a JFH1 infected in HuH7.5 cells assessed as delay in occurrence of the viral-induced CPE at 500 nM after 3 days by luciferase reporter assay; type: functional, organism-based; conditions: Hepacivirus hominis
Hepatitis C virus [27] = test: Antiviral activity against Hepatitis C virus infected in HuH7 cells assessed as cell viability at 10 times EC50 after 2 to 3 weeks by neutral red assay in presence of 1,000 ug/ml G418; type: functional, organism-based; conditions: Hepacivirus hominis; Huh-7; outline: as §3
Hepatitis C virus [28] = test: Antiviral activity against Hepatitis C virus subtype 1b infected in HuH7 cells after 72 hrs by luciferase reporter gene assay; conditions: genotype 1b, Huh-7, 72 h

Structure (SMILES): CC(C)(C)NC(=O)N[C@H](C(=O)N1C[C@H]2[C@@H]([C@H]1C(=O)NC(CC1CCC1)C(=O)C(N)=O)C2(C)C)C(C)(C)C (some centres not stated) [BOCEPREVIR]
- EC50 (Hepatitis C virus [1]): 33 nM
- EC50 (Hepatitis C virus [2]): 417 nM
- EC50 (Hepatitis C virus [3]): 193 nM
- EC50 (Hepatitis C virus [4]): 217 nM
- EC50 (Hepatitis C virus [5]): 100 nM
- EC50 (Hepatitis C virus [6]): 85 nM
- EC50 (Hepatitis C virus [7]): 792 nM
- EC50 (Hepatitis C virus [8]): 148 nM
- EC50 (Hepatitis C virus [9]): 62 nM
- Ratio EC50 (Hepatitis C virus [10]): 0.5
- EC50 (Hepatitis C virus [11]): 1550 nM
- Ratio EC50 (Hepatitis C virus [12]): 0.7
- EC50 (Hepatitis C virus [13]): 1450 nM
- EC50 (Hepatitis C virus [14]): 65 nM
- EC50 (Hepatitis C virus [15]): 133 nM

Structure (SMILES): COc1ccc2c(O[C@@H]3C[C@H]4C(=O)N[C@]5(C(=O)O)C[C@H]5/C=C\CCCCC[C@H](NC(=O)OC5CCCC5)C(=O)N4C3)cc(-c3csc(NC(C)C)n3)nc2c1 [CILUPREVIR]
- EC50 (Hepatitis C virus [1]): 1.4 nM
- EC50 (Hepatitis C virus [2]): 5.8 nM
- EC50 (Hepatitis C virus [3]): 2100 nM
- EC50 (Hepatitis C virus [4]): 2.4 nM
- EC50 (Hepatitis C virus [5]): 304 nM
- EC50 (Hepatitis C virus [6]): 1.4 nM
- EC50 (Hepatitis C virus [7]): 84 nM
- Ratio EC50 (Hepatitis C virus [16]): 2.8
- EC50 (Hepatitis C virus [8]): 0.8 nM
- EC50 (Hepatitis C virus [17]): 2.3 nM
- EC50 (Hepatitis C virus [9]): 87 nM
- Ratio EC50 (Hepatitis C virus [10]): 1827
- Ratio EC50 (Hepatitis C virus [12]): 339
- EC50 (Hepatitis C virus [13]): 1 nM
- EC50 (Hepatitis C virus [14]): 22 nM

Structure (SMILES): COc1ccc2c(O[C@@H]3C[C@H]4C(=O)N[C@]5(C(=O)NS(=O)(=O)C6CC6)C[C@H]5/C=C\CCCCN(C)C(=O)[C@@H]4C3)cc(-c3nc(C(C)C)cs3)nc2c1C [SIMEPREVIR]
- inhibition (Hepatitis C virus [18]): inactive
- EC50 (Hepatitis C virus [1]): 11 nM
- inhibition (Hepatitis C virus [19]): Active
- EC50 (Hepatitis C virus [2]): 3610 nM
- Ki (Hepatitis C virus [20]): 0.5 nM
- inhibition (Hepatitis C virus [21]): inactive
- EC50 (Hepatitis C virus [3]): 6240 nM
- EC50 (Hepatitis C virus [4]): 20 nM
- EC50 (Hepatitis C virus [5]): 6360 nM
- EC50 (Hepatitis C virus [6]): 49 nM
- IC50 [22]: 37 nM
- EC50 (Hepatitis C virus [7]): 3.5 nM
- Ratio EC50 (Hepatitis C virus [16]): 1.7
- IC50 [23]: < 13 nM
- EC50 (Hepatitis C virus [8]): 11 nM
- inhibition (Hepatitis C virus [24]): Active
- EC50 (Hepatitis C virus [17]): 18 nM
- EC50 (Hepatitis C virus [9]): 5900 nM
- inhibition (Hepatitis C virus [25]): inactive
- Ratio EC50 (Hepatitis C virus [10]): 2655
- inhibition (Hepatitis C virus [26]): Active
- EC50 (Hepatitis C virus [11]): 22 nM
- Ratio EC50 (Hepatitis C virus [12]): 594
- inhibition (Hepatitis C virus [27]): inactive
- EC50 (Hepatitis C virus [13]): 34 nM
- EC50 (Hepatitis C virus [28]): 8 nM
- EC50 (Hepatitis C virus [14]): 206 nM
- EC50 (Hepatitis C virus [15]): 12 nM

Structure (SMILES): CCC[C@H](NC(=O)[C@@H]1[C@H]2CCC[C@H]2CN1C(=O)[C@@H](NC(=O)[C@@H](NC(=O)c1cnccn1)C1CCCCC1)C(C)(C)C)C(=O)C(=O)NC1CC1 [TELAPREVIR]
- EC50 (Hepatitis C virus [1]): 66 nM
- EC50 (Hepatitis C virus [3]): 187 nM
- EC50 (Hepatitis C virus [4]): 886 nM
- EC50 (Hepatitis C virus [5]): 46 nM
- EC50 (Hepatitis C virus [6]): 216 nM
- EC50 (Hepatitis C virus [7]): 4110 nM
- EC50 (Hepatitis C virus [8]): 150 nM
- Ratio EC50 (Hepatitis C virus [12]): 0.4
- EC50 (Hepatitis C virus [14]): 58 nM

— ChEMBL document CHEMBL1671684, “In vitro resistance profile of the hepatitis C virus NS3/4A protease inhibitor TMC435” (Antimicrob Agents Chemother, 2010)
